SR-BI HDL uptake = blocks mouse SR-BI lipid uptake from DiI-HDL | ldlA[mSR-BI] CHO cells, DiI-HDL uptake fluorescence, 3 h | Q61009 | inhibition, % at 12.5 µM | 320,000 compounds, 0.96% hits;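 active means mean replicate inhibition of at least 70% and a set share of replicates each scoring 70 or more; inconclusive means meets just one of the two criteria; inactive means fails both criteria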;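 further: 0% = median of neutral control wells and 100% = median of positive control wells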
Target sequence (Q61009 whole entry, looked up): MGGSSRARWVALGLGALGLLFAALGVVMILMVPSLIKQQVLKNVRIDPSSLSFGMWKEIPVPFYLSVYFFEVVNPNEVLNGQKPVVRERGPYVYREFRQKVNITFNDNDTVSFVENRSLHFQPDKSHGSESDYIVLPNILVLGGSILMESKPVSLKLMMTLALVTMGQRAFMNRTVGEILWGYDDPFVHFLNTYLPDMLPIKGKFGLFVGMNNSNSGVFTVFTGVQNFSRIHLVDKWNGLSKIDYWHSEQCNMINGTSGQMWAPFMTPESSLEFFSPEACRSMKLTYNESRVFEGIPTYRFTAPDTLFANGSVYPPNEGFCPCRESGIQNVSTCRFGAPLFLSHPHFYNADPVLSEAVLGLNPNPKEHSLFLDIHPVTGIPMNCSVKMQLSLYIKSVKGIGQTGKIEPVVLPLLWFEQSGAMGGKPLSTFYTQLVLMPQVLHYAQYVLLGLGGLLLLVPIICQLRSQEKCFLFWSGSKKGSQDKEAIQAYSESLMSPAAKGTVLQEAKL
SR-BI uptake up = enhances SR-BI lipid uptake from DiI-HDL; CHO ldlA[mSR-BI] cells, DiI-HDL uptake fluorescence, 3 h; 100 = double the neutral-control signal; activation, % at 12.5 µM; 320,000 compounds, 0.096% hits; AID 504775;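 active means mean replicate activation of at least 60% and every replicate at or above 60%; inconclusive means mean or all-replicate condition met, but not both; inactive means mean below 60% and not all replicates reaching 60%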;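 further: 0% = median plate neutral-control signal and 100% = twice that signal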
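System: CHO ldlA[mSR-BI] cells / Medium: HEPES-buffered (25 mM, pH 7.4) F12 plus 0.5% BSA / Probe or stimulus: labelled HDL, 10 µg/mL / Doses: single compound concentration, delivered by pin transfer / Schedule: 3 h, 37 °C / Measured by: DiI fluorescence, bottom read / Measure: cell-associated DiI fluorescence as measure of HDL uptake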
Calb FLC = C. albicans growth modulation with fluconazole; C. albicans CaCi-2 + fluconazole, Alamar Blue growth, 48 h; growth inhibition, % (test concentration not listed); 300,000 compounds, 0.57% hits; AID 1979;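 active means growth inhibition above about 58% in most replicates, limit read from the data, passing the limit was not always enough; inconclusive means exactly half the replicates above a set limit; inactive means most replicates below a set limit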;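 further: all wells also contain fluconazole at 8 µg/ml as a sub-toxic cotreatment; 0% = median of DMSO wells and 100% = median of geldanamycin control wells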
HTR2A ag = mouse HTR2A agonism via beta-arrestin recruitment | 360,000 compounds, 0.66% hits | CHO-K1 mHTR2A beta-arrestin complementation, luminescence; percent of 30 µM serotonin response | activation, % at 7.6 µM | P35363;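 active means activation above a run cutoff, the mean activation of all tested compounds plus 3 SD, cut at about 14% in these data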;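 further: 0% = plate median of compound wells and 100% = 30 µM serotonin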
Insulin prom up = MIN6 insulin promoter up-regulation. z-score at 5 µM. MIN6 insulin promoter-GFP reporter, high-content imaging; hits give high values. 190,000 compounds, 0.3% hits;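 active means z-score above 3 at 5 µM with at least 500 cells counted in the well; inconclusive means wells under 500 cells, flagged as cytotoxic or low count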
MIN6 prolif = induces beta-cell replication in MIN6 cells. proliferation, % at 10 µM. MIN6 cells proliferation, ATPlite luminescence, 48 h; cells starved in 0.2% serum; 100% = growth in 10% serum. 330,000 compounds, 0.29% hits. AID 2380;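 active means compounds whose signal lies at least 3.5 SD above the mean of all wells on their plate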;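 further: 0% = DMSO-treated cells in low-serum medium and 100% = 10% serum control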
OPRM1 ag = counter-screen for mouse HTR2A agonists: human mu opioid receptor agonists | shares compounds with HTR2A ag | activation, % at 9.3 µM | 2,300 compounds, 5.3% hits | U2OS OPRM1 beta-arrestin PathHunter, luminescence; DMSO 0%, DAMGO 9.3 µM 100%;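 active means mean activation above the mean of DMSO-only wells plus 3 SD, cut at about 0.5% in these data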
m5-HT2A ag conf = mouse HTR2A agonism confirmed; shares compounds with HTR2A ag; activation, % at 7.6 µM; CHO-K1 PathHunter beta-arrestin recruitment, luminescence; DMSO 0%, 30 µM serotonin 100%; 2,300 compounds, 19% hits;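 active means mean activation across triplicates above the hit threshold derived in the original primary screen, cut at about 15% in these data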
An asterisk follows results filed as active; ? = inconclusive; . = no result shown; ! = repeats disagree. Compounds with a hit are over-represented: about 2.4% of the library has one in this group of screens.

SMILES | SR-BI HDL uptake | SR-BI uptake up | Calb FLC | HTR2A ag | Insulin prom up | MIN6 prolif | OPRM1 ag | m5-HT2A ag conf
COc1ccc(CCNCc2cccn2C)cc1OC | 0.9 | -0.9 | 0.1 | 25.1* | . | 1.0 | -0.7 | 13.8
Cc1ccc(NC2=NCCCS2)c(C)c1C | -121.3 | ? | -0.4 | 18.5* | . | 0.0 | -0.4 | 14.8*
Cc1nc2cc(OC(=O)N(C)Cc3cccc(-c4ccncc4)c3)ccc2s1 | . | . | . | 19.8* | . | . | -0.4 | -4.2
CCC(C)(O)C(=O)OC1C(=O)OC2CC3C(C)=CC(O)C(O)C3(C)C3C4(O)OCC23C1C(C)C4O (stereo unspecified) | . | . | . | -5.8 | . | . | . | .
Cc1ncoc1C(=O)NCC1=C(c2ccc(S(C)(=O)=O)cc2)C[C@@H]2CC[C@H]1N2CCOc1ccccc1 | . | . | . | -0.7 | . | . | . | .
CC1(C)C(C(=O)N2CCN(c3ccc(Cl)cc3)CC2)C1(C)C | 5.4 | -5.4 | . | 0.4 | . | -4.8 | . | .
CCc1ccc(CN2CCN(C(=O)Cc3ccccc3)CC2)cc1 | -4.0 | 4.0 | -2.8 | -0.2 | -0.25 | 6.5 | . | .
OCCNCCc1c[nH]c2ccc(OCc3ccccc3)cc12 | -16.2 | 16.2 | -12.7 | 6.3 | . | -2.7 | . | .
Cc1ccc(S(=O)(=O)N2Cc3cc(-c4cccc(F)c4)ccc3-n3nncc3C2)cc1 | . | . | . | 0.4 | . | . | . | .
O=C1NC(=O)C(=Cc2ccc(-c3ccc(F)cc3O)o2)C(=O)N1 | -22.4 | 22.4 | 4.8 | 1.4 | . | -2.6 | . | .
O=C(/C=C/c1ccc2c(c1)OCO2)c1c(O)n(CCC2=CCCCC2)c(=O)[nH]c1=O | 6.2 | -6.2 | . | 3.1 | 0.82 | . | . | .
CCCN1CCc2cccc3c2[C@H]1Cc1ccc(O)c(O)c1-3 | 23.0 | -23.0 | . | 61.7* | . | -8.3 | 1.4* | 135.7*
Oc1ccccc1-[n+]1c(-c2ccccc2)cc(-c2ccccc2)cc1-c1ccccc1 | 3.7 | -3.7 | 2.4 | -4.9 | . | -7.6 | . | .
CC1=NN=C(c2ccc(N)cc2)c2cc3c(cc2C1)OCO3 | 55.4 | -55.4 | . | 31.4* | . | 2.0 | -0.5 | 39.8*
COc1ccc(CCNCc2ccc(C)s2)cc1OC | -6.4 | 6.4 | -5.8 | 15.5* | -0.31 | 1.9 | -0.4 | -1.2
CC1CCN(CCc2nc3ccccc3[nH]2)CC1 | -8.5 | 8.5 | . | -3.3 | . | -3.2 | . | .
CCN(CC)C(=O)N[C@H]1C[C@@H]2c3cccc4[nH]cc(c34)C[C@H]2N(C)C1 | -6.5 | 11.7 | 6.7 | 38.9* | . | -4.2 | -0.7 | 92.8*
CCCCC1(CC)COP(=O)(OCC(Cl)(Cl)Cl)OC1 (stereo unspecified) | -3.4 | 3.4 | . | 19.6* | . | . | -0.2 | -2.6
O=C(COc1ccc2ccccc2c1)N1CCN(Cc2c[nH]c3ccccc23)CC1 | 12.6 | -12.6 | -1.0 | 34.2* | -3.08 | -3.4 | -0.4 | 18.9*
COc1ccc(CCNCc2sccc2C)cc1OC | -3.8 | 3.8 | -15.7 | 32.2* | 0.36 | 0.7 | -0.4 | 9.1
Cc1c(CCC(=O)N2C[C@H]3C[C@@H](C2)c2cccc(=O)n2C3)c(=O)oc2c(C)c(O)ccc12 | . | . | . | -2.0 | . | . | . | .
CN(C)C1C(=O)C(C(N)=O)=C(O)C2(O)C(=O)C3=C(O)c4c(O)cccc4C(C)(O)C3C(O)C12 (stereo unspecified) | -6.0 | 6.0 | . | 2.6 | . | -0.4 | . | .
Brc1cccc(CNCCc2ccc3c(c2)OCO3)c1 | -30.5 | 30.5 | -25.8 | 21.2* | . | 1.6 | 1.4* | 21.0*
COC(=O)C1=C(c2ccc(F)cc2F)C[C@@H]2CC[C@H]1N2C(=O)NCc1ccc(C(F)(F)F)cc1 | -3.2 | 3.2 | . | -5.6 | . | -5.3 | . | .
COc1ccc(N/N=C/c2c(O)n(-c3ccc(C)c(C)c3)c(=O)[nH]c2=O)cc1 | -22.1 | 22.1 | 0.1 | 5.7 | 0.19 | -0.2 | . | .
SMILES | SR-BI HDL uptake | SR-BI uptake up | Calb FLC | HTR2A ag | Insulin prom up | MIN6 prolif | OPRM1 ag | m5-HT2A ag conf
CCCCCn1c(=O)c(C(=O)NCc2ccco2)c(O)c2ccccc21 | 47.1 | -47.1 | -4.5 | 18.0* | -1.04 | -1.6 | -0.4 | 2.0
Cc1ccc(CNCCc2ccc(F)cc2)s1 | -5.2 | 5.2 | -21.5 | -1.4 | . | 1.6 | . | .
O=C(COc1ccc(Br)cc1)N1CCN(Cc2c[nH]c3ccccc23)CC1 | -3.3 | 3.3 | 7.4 | 55.7* | -2.08 | -6.2 | -0.1 | 27.8*
Clc1cccc(CNCCc2c[nH]c3ccccc23)c1 | -14.3 | 14.4 | -3.1 | 41.7* | . | -6.4 | -0.1 | 19.2*
CCN1CCN(C(=O)COc2ccc(S(=O)(=O)NC(C)C)cc2)CC1 | -25.2 | 25.2 | ? | -3.8 | 2.4 | -0.4 | . | .
O=C1C2CCN(CC2)C1Cc1ccccc1O (stereo unspecified) | . | . | 1.8 | . | -0.22 | -0.5 | . | .
N#CC1c2ccccc2C=CN1C(=O)c1ccc(N(CCCl)CCCl)cc1 (stereo unspecified) | . | . | . | 23.8* | . | . | -0.2 | -4.8
CCOP(=O)(OCC)C(O)c1ccccc1 (stereo unspecified) | 18.5 | -18.5 | -7.0 | 15.8* | 0.12 | 0.5 | -0.6 | -4.5
COC1CC2C=C(C)C=CC=CC(=O)NC(c3ccccc3)CC=CCCC(O)CC(=O)C2=C1O (stereo unspecified) | . | . | . | 21.0* | . | . | 6.0* | 19.1*
O=c1cccc2n1CC1CC2CN(C(c2cccc(F)c2)c2sc3ncnn3c2O)C1 (stereo unspecified) | -6.3 | 6.3 | 1.3 | 16.5* | -1.14 | -1.1 | -0.5 | 2.8
C[C@]12CC[C@H](O)C[C@@H]1CC[C@@H]1[C@@H]2CC[C@]2(C)C(=O)CC[C@@H]12 | -10.0 | 10.0 | . | 21.7* | . | -2.2 | -0.7 | -4.1
O=S(=O)(c1cc(Cl)cc(Cl)c1)N1Cc2cc(-c3cccc(F)c3)ccc2-n2nncc2C1 | . | . | . | 14.5* | . | . | -0.3 | -1.5
C=C(C)[C@@H]1[C@H]2OC(=O)[C@H]1[C@]1(O)C[C@H]3O[C@]34C(=O)O[C@H]2[C@]14C | -4.8 | 4.8 | . | 11.2 | . | . | . | .
CC[C@H](C)[C@@H]1NC(=O)CNC(=O)c2csc(n2)[C@H](C(C)(C)O)OC(=O)C(C)(C)[C@H](CCCC(C)(Cl)Cl)OC(=O)c2csc1n2 | . | . | . | 15.4* | . | . | -0.3 | 5.1
COC(=O)C1=C(c2ccc(Cl)c(C(F)(F)F)c2)C[C@@H]2CC[C@H]1N2C(=O)NCc1ccco1 | 11.3 | -11.3 | . | -2.0 | . | -5.5 | . | .
CC12CC3CC(C)(C1)CC(N)(C3)C2 | -8.0 | 8.0 | . | 18.0*! | . | 5.1 | -0.5 | 3.7
Cc1ccc(-c2cc(-c3ccccc3)cc(-c3ccccc3)[n+]2-c2ccc(C(=O)O)cc2)cc1 | -11.8 | 11.8 | -12.5 | 12.0 | . | -3.0 | . | .

Bioassay records deposited in PubChem BioAssay by several laboratories.
